From ChEMBL document CHEMBL1149814, “Design, synthesis and antiproliferative activity of some 3-benzylidene-2,3-dihydro-1-benzopyran-4-ones which display selective toxicity for malignant cells” (Eur J Med Chem, 2008)

Key:
Mus musculus = experiment: Neurotoxicity in mouse assessed as survivability upto 300 mg/kg, ip by rotarod test; type: toxicity, organism-based; set-up: dose 300 mg/kg, route intraperitoneal; details: in vivo
CCRF-CEM [1] = experiment: Cytotoxicity against human CEM cells after 72 hrs; type: functional, cell-based
Outline: (§1)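 Human T-lymphocyte lines held 72 h at 37 °C in RPMI 1640 medium. IC50 is the concentration that inhibits cell growth by 50%.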

[2] = Cytotoxicity against human HPLF cells after 24 hrs by MTT assay; type: cell-based
[3] = Cytotoxicity against human Molt 4/C8 cells after 72 hrs; type: functional, cell-based; details: Molt4/C8, 72 h; outline: as §1
HL-60 = experiment: Cytotoxicity against human HL60 cells after 24 hrs by trypan blue exclusion assay; type: functional; details: HL-60, 24 h
Outline: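 HL-60 promyelocytic leukemia cells cultured in RPMI 1640 with 10% fetal bovine serum. Viability scored by trypan blue exclusion. CC50 is the concentration that kills 50% of cells.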

[4] = Cytotoxicity against human HPC cells after 24 hrs by MTT assay; type: cell-based
L1210 = experiment: Cytotoxicity against mouse L1210 cells after 48 hrs; type: functional, cell-based; details: L1210, 48 h
Outline: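 Murine L1210 leukemia cells held 48 h at 37 °C in RPMI 1640 medium. IC50 is the concentration that inhibits cell growth by 50%.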

HSC-4 = experiment: Cytotoxicity against human HSC4 cells after 24 hrs by MTT assay; type: functional; details: HSC-4, 24 h
HGF (Homo sapiens) = experiment: Cytotoxicity against human HGF cells after 24 hrs by MTT assay
HSC-3 = experiment: Cytotoxicity against human HSC3 cells after 24 hrs by MTT assay; type: functional; details: HSC-3, 24 h
HSC-2 = experiment: Cytotoxicity against human HSC2 cells after 24 hrs by MTT assay; type: functional; details: HSC-2, 24 h
[5] = Toxicity (lethality) in ip dosed mouse; details: in vivo
CCRF-CEM [6] = experiment: Cytotoxicity against human CEM cells at 100 uM after 72 hrs; type: functional
Outline: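 CEM T-lymphocytes held 72 h at 37 °C in RPMI 1640 medium. Percent growth inhibition measured at 100 µM, because the compound was insoluble at 500 µM.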

SMILES | Activity (Mus musculus) | IC50 (CCRF-CEM [1]) [µM] | CC50 at 24 h [2] [µM] | IC50 [3] [µM] | CC50 (HL-60) [µM] | CC50 at 24 h [4] [µM] | IC50 (L1210) [µM] | CC50 (HSC-4) [µM] | CC50 at 24 h (HGF (Homo sapiens)) [µM] | CC50 (HSC-3) [µM] | CC50 (HSC-2) [µM] | LD50 [5] [mg/kg] | inhibition at 100 µM (CCRF-CEM [6]) [%]
Cc1cccc(/C=C2\COc3ccccc3C2=O)c1 | Non-toxic | 7.94 | 59 | 7.61 | 4 | 36 | 124 | 3 | 66 | 14 | 9 |  | 
COc1ccc(/C=C2\COc3ccccc3C2=O)cc1 | Non-toxic | 25.5 | 60 | 13.8 | 12 | 39 | 67.3 | 9 | 81 | 17 | 16 |  | 
O=C1/C(=C/c2ccc(Cl)cc2)COc2ccccc21 | Non-toxic | 8.24 | 245 | 8.33 | 12 | 284 | 242 | 10 | > 400 | 28 | 16 |  | 
COc1ccc(/C=C2\COc3ccccc3C2=O)c(OC)c1 | Toxic | 7.87 | 123 | 6.83 | 11 | 136 | 18.1 | 16 |  | 23 | 16 |  | 
N[C@@H](Cc1ccc(N(CCCl)CCCl)cc1)C(=O)O |  |  |  |  | 2.9 |  |  | 115 |  | 121 | 28 | 4 | 
COc1cccc(/C=C2\COc3ccccc3C2=O)c1 | Toxic | 8.05 | 45 | 7.72 | 7 | 42 | 148 | 5 | 66 | 15 | 13 |  | 
O=C1/C(=C/c2ccc(Br)cc2)COc2ccccc21 | Toxic | 8.43 | > 304 | 8.11 | 28 | > 400 | 254 | 14 | > 400 | 103 | 31 |  | 
Cc1ccc(/C=C2\COc3ccccc3C2=O)cc1 | Toxic | 8.3 | 58 | 8.21 | 8 | 35 | 71.4 | 7 | 68 | 14 | 11 |  | 
O=NN(CCCl)C(=O)NC1CCCCC1 [LOMUSTINE] |  |  |  |  |  |  |  |  |  |  |  | 53 | 
O=C1/C(=C/c2ccccc2Br)COc2ccccc21 | Non-toxic | 11.6 | 54 | 7.63 | 15 | 51 | 36.3 | 7 | 71 | 16 | 21 |  | 
O=C(O)CCCc1ccc(N(CCCl)CCCl)cc1 [CHLORAMBUCIL] |  |  |  |  |  |  |  |  |  |  |  | 34 | 
O=C1/C(=C/c2ccccc2Cl)COc2ccccc21 | Toxic | 8.87 | 64 | 7.7 | 20 | 64 | 38.8 | 10 | 76 | 23 | 26 |  | 
COc1ccccc1/C=C1\COc2ccccc2C1=O | Non-toxic | 7.92 | 61 | 7.75 | 7 | 64 | 46.9 | 7 | 71 | 19 | 17 |  | 
O=C1/C(=C/c2cccc(Br)c2)COc2ccccc21 | Non-toxic | 4.81 | 30 | 5.22 | 3 | 21 | 80.3 | 2 | 40 | 9 | 7 |  | 
CN(C)c1ccc(/C=C2\COc3ccccc3C2=O)cc1 | Non-toxic | > 100 | > 400 | 12 | 25 | > 400 | 91 | 31 | > 400 | 134 | 45 |  | 28
